Measured values from ChEMBL document CHEMBL3421570, “Combinatorial Libraries As a Tool for the Discovery of Novel, Broad-Spectrum Antibacterial Agents Targeting the ESKAPE Pathogens” (J Med Chem, 2015).
Values after ≈ are worked out from the molar mass of the structure shown. Active and inactive are the calls of the source. No cut-off for these calls is given here.

Tests used:
Enterococcus faecium [1] = test: Induction of spontaneous mutation in Enterococcus faecium at 2 to 10 MIC; type: functional, organism-based
Enterococcus faecium [2] = test: Antimicrobial activity against Enterococcus faecium assessed as inhibition of microbial growth after 24 hrs; type: functional
Summary of the method: (§1)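 Broth microdilution against multidrug-resistant clinical ESKAPE isolates. Overnight cultures (TSB for Gram-positives, LB for Gram-negatives) diluted 1:1000 in fresh medium, compound in DMF (≤2.0% DMF) added at decreasing concentrations, 37°C.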

Acinetobacter baumannii [3] = test: Induction of spontaneous mutation in Acinetobacter baumannii at 2 to 10 MIC; type: functional, organism-based
Staphylococcus aureus [4] = test: Antimicrobial activity against Staphylococcus aureus USA300 strain FPR3757 infected in mouse model of lethal peritonitis assessed as mouse survival at 2 uM, im dosed 1 hr post infection and measured after 5 days post infection; type: functional, organism-based
Summary of the method: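 Mice, six per group, infected i.p. with 1 × 10^8 CFU ml−1 S. aureus USA300 FPR3757 in PBS with 5% mucin. Compound given i.m. at 2 μM 1 h later; vehicle 45% w/v (2-hydroxypropyl)-β-cyclodextrin in water i.v.; vancomycin i.v. as control. Monitored twice daily for 5 days, pre-moribund animals euthanized. Survival compared by log-rank test.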

Staphylococcus aureus [5] = test: Antibiofilm activity against Staphylococcus aureus incubated for 24 hrs followed by biofilm resuspension in PBS and measured after 24 hrs; type: functional
Summary of the method: (§2)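 Biofilms grown 24 h in 96-well plates from overnight cultures standardized to OD600 0.5 in fresh medium (human serum only for S. aureus; TSB for Gram-positives, LB for Gram-negatives). Medium then replaced with fresh medium containing a concentration range above and below MIC, 37°C overnight. After 24 h biofilm resuspended in PBS, serially diluted, plated in duplicate, CFU counted after 24 h at 37°C. Activity relative to untreated; three technical replicates; MBEC50 reported.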

Klebsiella pneumoniae [6] = test: Bactericidal activity against Klebsiella pneumoniae after 24 hrs; type: functional
Enterococcus faecium [7] = test: Bactericidal activity against Enterococcus faecium after 24 hrs; type: functional
[8] = Cytotoxicity against human A549 cells assessed as cell viability recovery at 225 uM after 48 hrs by MTT assay; type: cell-based; conditions: read-out: Activity
Summary of the method: (§3)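 A549 cells grown in F-12K with L-glutamine, 10% FBS, 1% penicillin-streptomycin, seeded at 1.0 × 10^5 ml−1, allowed to adhere 24 h (37°C, 5% CO2), then exposed to compound in 45% w/v (2-hydroxypropyl)-β-cyclodextrin vehicle for 48 h. MTT 4 h, formazan solubilized in DMSO, absorbance 540 nm. Percent recovery versus vehicle-only; IC50 derived; at least three independent experiments.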

Pseudomonas aeruginosa [9] = test: Antimicrobial activity against Pseudomonas aeruginosa assessed as inhibition of microbial growth after 24 hrs; type: functional; summary of the method: as §1
Staphylococcus aureus [10] = test: Bactericidal activity against methicillin-resistant Staphylococcus aureus at MIC measured after drug wash out after 120 mins by time kill assay; type: functional
Summary of the method: (§4)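 MRSA from stationary phase was regrown 3 h in TSB and seeded at OD600 0.5. […] After 120 min, cells were centrifuged and washed, serially diluted and plated for CFU. Percent recovery is relative to no-drug controls.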

Acinetobacter baumannii [11] = test: Bactericidal activity against Acinetobacter baumannii after 24 hrs; type: functional
[12] = Selectivity index, ratio of IC50 for human A549 cells to MIC for Enterococcus faecium
Klebsiella pneumoniae [13] = test: Antimicrobial activity against Klebsiella pneumoniae isolate 1441 assessed as inhibition of microbial growth in presence of 100 uM efflux pump inhibitor reserpine after 24 hrs; type: functional, organism-based
Klebsiella pneumoniae [14] = test: Induction of spontaneous mutation in Klebsiella pneumoniae at 2 to 10 MIC; type: functional, organism-based
Enterobacter cloacae [15] = test: Antimicrobial activity against Enterobacter cloacae assessed as inhibition of microbial growth at 45 uM after 24 hrs; type: functional, organism-based
Summary of the method: (§5)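 Broth microdilution single-concentration read: overnight cultures diluted 1:1000, compound in DMF (≤2.0%) added, 37°C for 24 h, growth inhibition scored visually by lack of turbidity; triplicate. Gram-positives grown in TSB, Gram-negatives in LB.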

[16] = Cytotoxicity against human A549 cells assessed as cell viability recovery up to 100 uM after 48 hrs by MTT assay; type: cell-based; conditions: read-out: Activity; summary of the method: as §3
Acinetobacter baumannii [17] = test: Antibiofilm activity against Acinetobacter baumannii incubated for 24 hrs followed by biofilm resuspension in PBS and measured after 24 hrs; type: functional; summary of the method: as §2
Acinetobacter baumannii [18] = test: Antimicrobial activity against Acinetobacter baumannii assessed as inhibition of microbial growth at 45 uM after 24 hrs; type: functional, organism-based; summary of the method: as §5
[19] = Selectivity index, ratio of IC50 for human A549 cells to MIC for Pseudomonas aeruginosa
Enterococcus faecium [20] = test: Antimicrobial activity against Enterococcus faecium assessed as inhibition of microbial growth at 45 uM after 24 hrs; type: functional, organism-based; summary of the method: as §5
Enterobacter cloacae [21] = test: Ratio of MIC for Enterobacter cloacae measured after 8 cycle passage to MIC for wild type Enterobacter cloacae; type: functional
Enterobacter cloacae [22] = test: Antibiofilm activity against Enterobacter cloacae incubated for 24 hrs followed by biofilm resuspension in PBS and measured after 24 hrs; type: functional; summary of the method: as §2
Enterococcus faecium [23] = test: Antibiofilm activity against Enterococcus faecium incubated for 24 hrs followed by biofilm resuspension in PBS and measured after 24 hrs; type: functional; summary of the method: as §2
A549 = test: Cytotoxicity against human A549 cells after 48 hrs by MTT assay; type: cell-based; conditions: A549, 48 h; summary of the method: as §3
Klebsiella pneumoniae [24] = test: Antibiofilm activity against Klebsiella pneumoniae incubated for 24 hrs followed by biofilm resuspension in PBS and measured after 24 hrs; type: functional; summary of the method: as §2
Enterobacter cloacae [25] = test: Induction of spontaneous mutation in Enterobacter cloacae at 2 to 10 MIC; type: functional, organism-based
Klebsiella pneumoniae [26] = test: Antimicrobial activity against Klebsiella pneumoniae assessed as inhibition of microbial growth at 45 uM after 24 hrs; type: functional, organism-based; summary of the method: as §5
Enterobacter cloacae [27] = test: Bactericidal activity against Enterobacter cloacae after 24 hrs; type: functional
Klebsiella pneumoniae [28] = test: Antimicrobial activity against Klebsiella pneumoniae assessed as inhibition of microbial growth after 24 hrs; type: functional; summary of the method: as §1
Staphylococcus aureus [29] = test: Antimicrobial activity against Staphylococcus aureus assessed as inhibition of microbial growth at 45 uM after 24 hrs; type: functional, organism-based; summary of the method: as §5
Staphylococcus aureus [30] = test: Antimicrobial activity against Staphylococcus aureus assessed as inhibition of microbial growth after 24 hrs; type: functional; summary of the method: as §1
Enterobacter cloacae [31] = test: Antimicrobial activity against Enterobacter cloacae assessed as inhibition of microbial growth after 24 hrs; type: functional; summary of the method: as §1
Acinetobacter baumannii [32] = test: Antimicrobial activity against Acinetobacter baumannii assessed as inhibition of microbial growth after 24 hrs; type: functional; summary of the method: as §1
[33] = Selectivity index, ratio of IC50 for human A549 cells to MIC for Enterobacter cloacae
Staphylococcus aureus [34] = test: Ratio of MIC for Staphylococcus aureus measured after 8 cycle passage to MIC for wild type Staphylococcus aureus; type: functional
Pseudomonas aeruginosa [35] = test: Antimicrobial activity against Pseudomonas aeruginosa assessed as inhibition of microbial growth at 45 uM after 24 hrs; type: functional, organism-based; summary of the method: as §5
Acinetobacter baumannii [36] = test: Ratio of MIC for Acinetobacter baumannii measured after 8 cycle passage to MIC for wild type Acinetobacter baumannii; type: functional
[37] = Selectivity index, ratio of IC50 for human A549 cells to MIC for Acinetobacter baumannii
Staphylococcus aureus [38] = test: Bactericidal activity against methicillin-resistant Staphylococcus aureus assessed as cell survival recovery at MIC measured after drug wash out after 120 mins by time kill assay; type: functional; summary of the method: as §4
[39] = Selectivity index, ratio of IC50 for human A549 cells to MIC for Staphylococcus aureus
Staphylococcus aureus [40] = test: Effect on bacterial density of methicillin-resistant Staphylococcus aureus at MIC measured over 2 hrs period by time kill assay; type: functional, organism-based
[41] = Induction of hemolysis in human RBC at 10 uM incubated for 15 mins; type: cell-based, Erythrocyte; conditions: red blood cells, read-out: Activity
Summary of the method: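 Human RBCs from whole blood, resuspended 20% v/v in HA buffer (NaCl, CaCl2), compound 10 μM, 15 min at 37°C. Centrifuged 5,500 g for 1 min, supernatant OD543 read. Percent hemolysis against DMF vehicle (0%) and 1.0% Triton X-100 (100%); triplicate.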

Pseudomonas aeruginosa [42] = test: Induction of spontaneous mutation in Pseudomonas aeruginosa at 2 to 10 MIC; type: functional, organism-based; conditions: 2 to 10 x MIC
Staphylococcus aureus [43] = test: Induction of spontaneous mutation in Staphylococcus aureus at 2 to 10 MIC; type: functional, organism-based
Staphylococcus aureus [44] = test: Bactericidal activity against Staphylococcus aureus after 24 hrs; type: functional
Pseudomonas aeruginosa [45] = test: Bactericidal activity against Pseudomonas aeruginosa after 24 hrs; type: functional
Klebsiella pneumoniae [46] = test: Ratio of MIC for Klebsiella pneumoniae measured after 8 cycle passage to MIC for wild type Klebsiella pneumoniae; type: functional
[47] = Selectivity index, ratio of IC50 for human A549 cells to MIC for Klebsiella pneumoniae
Pseudomonas aeruginosa [48] = test: Antibiofilm activity against Pseudomonas aeruginosa incubated for 24 hrs followed by biofilm resuspension in PBS and measured after 24 hrs; type: functional; summary of the method: as §2

CCCCCCCN1C(=N)N(CCCC[C@H]2CNC(=N)N2CCCCC2CCCCC2)C[C@@H]1CC1CCCCC1
Activity (Enterococcus faecium [1]): inactive | MIC (Enterococcus faecium [2]): 1.6 µM | Activity (Acinetobacter baumannii [3]): inactive | Activity (Staphylococcus aureus [4]): Active | MBEC50 (Staphylococcus aureus [5]): 7.6 µM | MBC90 (Klebsiella pneumoniae [6]): 4.5 µM (≈ 2.51 µg/mL) | MBC90 (Enterococcus faecium [7]): 2.9 µM (≈ 1.62 µg/mL) | viability at 48 h, 225 µM [8]: > 50% | MIC (Pseudomonas aeruginosa [9]): 1.6 µM | fold change (FC) (Staphylococcus aureus [10]): 2.5 | MBC90 (Acinetobacter baumannii [11]): 2.8 µM (≈ 1.56 µg/mL) | Selectivity Index [12]: >139 | growth inhibition (GI) (Klebsiella pneumoniae [13]): Active | Activity (Klebsiella pneumoniae [14]): inactive | growth inhibition (GI) (Enterobacter cloacae [15]): Active | viability at 48 h [16]: > 65% | MBEC50 (Acinetobacter baumannii [17]): 14 µM | growth inhibition (GI) (Acinetobacter baumannii [18]): Active | Selectivity Index [19]: >139 | growth inhibition (GI) (Enterococcus faecium [20]): Active | Ratio (Enterobacter cloacae [21]): <=8 | MBEC50 (Enterobacter cloacae [22]): 13 µM | MBEC50 (Enterococcus faecium [23]): 28 µM | IC50 (A549): > 225 µM | MBEC50 (Klebsiella pneumoniae [24]): 6.3 µM | Activity (Enterobacter cloacae [25]): inactive | growth inhibition (GI) (Klebsiella pneumoniae [26]): Active | MBC90 (Enterobacter cloacae [27]): 9.6 µM (≈ 5.35 µg/mL) | MIC (Klebsiella pneumoniae [28]): 1.6 µM | growth inhibition (GI) (Staphylococcus aureus [29]): Active | MIC (Staphylococcus aureus [30]): 1.6 µM | MIC (Enterobacter cloacae [31]): 1.6 µM | MIC (Acinetobacter baumannii [32]): 1.6 µM | Selectivity Index [33]: >139 | Ratio (Staphylococcus aureus [34]): 16 | growth inhibition (GI) (Pseudomonas aeruginosa [35]): Active | Ratio (Acinetobacter baumannii [36]): <=8 | Selectivity Index [37]: >139 | Survival (Staphylococcus aureus [38]): 0.2% | Selectivity Index [39]: >139 | Activity (Staphylococcus aureus [40]): inactive | hemolysis at 0.25 h, 10 µM [41]: 0.34% | Activity (Pseudomonas aeruginosa [42]): inactive | Activity (Staphylococcus aureus [43]): inactive | MBC90 (Staphylococcus aureus [44]): 3.9 µM (≈ 2.17 µg/mL) | MBC90 (Pseudomonas aeruginosa [45]): 4 µM (≈ 2.23 µg/mL) | Ratio (Klebsiella pneumoniae [46]): <=8 | Selectivity Index [47]: >139 | MBEC50 (Pseudomonas aeruginosa [48]): 34 µM
